From ChEMBL document CHEMBL3616378 (J Med Chem, 2015)

Legend:
[1] = target: T1, Metabotropic glutamate receptor 3 (Homo sapiens, UniProt Q14832); experiment: Displacement of [3H]-459477 from human recombinant mGlu3 receptor expressed in AV12 cells after 90 mins by liquid scintillation counting; assay type: cell-based
[2] = target: T2, Metabotropic glutamate receptor 2 (Homo sapiens, UniProt Q14416); experiment: Antagonist activity at human recombinant mGlu2 receptor expressed in AV12 cells assessed as inhibition of glutamate-stimulated Ca2+ mobilization after 1 hr by FLIPR assay; assay type: functional, cell-based
Summary of the method: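 AV12 cells stably co-expressing rat EAAT1, Gα15 and human mGlu2 (Bmax 1.35 pmol/mg), plated 85K/well 24 h ahead in medium with 250 µM L-glutamine. Compounds were dissolved from 10 mM stocks in 0.1N NaOH and run as 10-point 3-fold series. Fluo-3 AM Ca2+ transients were read by FLIPR. Read-out was % inhibition of the EC90 glutamate response, with relative IC50 from a four-parameter logistic fit.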

[3] = target: T1, Metabotropic glutamate receptor 3; experiment: Agonist activity at human recombinant mGlu3 receptor expressed in AV12 cells assessed as stimulation of Ca2+ mobilization after 1.5 hrs by FLIPR assay; assay type: functional, cell-based
[4] = target: T1, Metabotropic glutamate receptor 3; experiment: Agonist activity at human recombinant mGlu3 receptor expressed in AV12 cells assessed as inhibition of forskolin-stimulated cAMP production after 1 hr by fluorescence assay; assay type: functional, cell-based
[5] = target: T2, Metabotropic glutamate receptor 2; experiment: Agonist activity at human recombinant mGlu2 receptor expressed in AV12 cells assessed as stimulation of Ca2+ mobilization after 1 hr by FLIPR assay; assay type: functional, cell-based
[6] = target: T1, Metabotropic glutamate receptor 3; experiment: Antagonist activity at human recombinant mGlu3 receptor expressed in AV12 cells assessed as inhibition of glutamate-stimulated Ca2+ mobilization after 1.5 hrs by FLIPR assay; assay type: functional, cell-based
[7] = target: T1, Metabotropic glutamate receptor 3; experiment: Antagonist activity at human recombinant mGlu3 receptor expressed in AV12 cells assessed as reversal of DCG-4-inhibited, forskolin-stimulated cAMP production after 1 hr by fluorescence assay; assay type: functional, cell-based
[8] = target: T2, Metabotropic glutamate receptor 2; experiment: Displacement of [3H]-459477 from human recombinant mGlu2 receptor expressed in AV12 cells after 90 mins by liquid scintillation counting; assay type: cell-based
[9] = target: T2, Metabotropic glutamate receptor 2; experiment: Antagonist activity at human recombinant mGlu2 receptor expressed in AV12 cells assessed as reversal of DCG-4-inhibited, forskolin-stimulated cAMP production after 1 hr by fluorescence assay; assay type: functional, cell-based
[10] = target: T2, Metabotropic glutamate receptor 2; experiment: Agonist activity at human recombinant mGlu2 receptor expressed in AV12 cells assessed as inhibition of forskolin-stimulated cAMP production after 20 min by fluorescence assay
[11] = target: T1, Metabotropic glutamate receptor 3; experiment: Agonist activity at wild type human recombinant mGlu3 receptor expressed in AV12 cells assessed as stimulation of Ca2+ mobilization after 1 hr by FLIPR assay; assay type: functional, cell-based
[12] = target: Metabotropic glutamate receptor 3 (Homo sapiens, UniProt Q14832, D279E); experiment: Agonist activity at human recombinant mGlu3 receptor D279E mutant expressed in AV12 cells assessed as stimulation of Ca2+ mobilization after 1 hr by FLIPR assay; assay type: functional, cell-based
[13] = target: Metabotropic glutamate receptor 3 (Homo sapiens, UniProt Q14832, Q306L); experiment: Agonist activity at human recombinant mGlu3 receptor Q306L mutant expressed in AV12 cells assessed as stimulation of Ca2+ mobilization after 1 hr by FLIPR assay; assay type: functional, cell-based
[14] = target: Metabotropic glutamate receptor 3 (Homo sapiens, UniProt Q14832, D279E/Q306L); experiment: Agonist activity at human recombinant mGlu3 receptor D279E and Q306L mutant expressed in AV12 cells assessed as stimulation of Ca2+ mobilization after 1 hr by FLIPR assay; assay type: functional, cell-based
Metabotropic glutamate receptor 3 (Homo sapiens, UniProt Q14832, D279E/Q306L), sequence (Q14832 23-879 D279E/Q306L limits assumed): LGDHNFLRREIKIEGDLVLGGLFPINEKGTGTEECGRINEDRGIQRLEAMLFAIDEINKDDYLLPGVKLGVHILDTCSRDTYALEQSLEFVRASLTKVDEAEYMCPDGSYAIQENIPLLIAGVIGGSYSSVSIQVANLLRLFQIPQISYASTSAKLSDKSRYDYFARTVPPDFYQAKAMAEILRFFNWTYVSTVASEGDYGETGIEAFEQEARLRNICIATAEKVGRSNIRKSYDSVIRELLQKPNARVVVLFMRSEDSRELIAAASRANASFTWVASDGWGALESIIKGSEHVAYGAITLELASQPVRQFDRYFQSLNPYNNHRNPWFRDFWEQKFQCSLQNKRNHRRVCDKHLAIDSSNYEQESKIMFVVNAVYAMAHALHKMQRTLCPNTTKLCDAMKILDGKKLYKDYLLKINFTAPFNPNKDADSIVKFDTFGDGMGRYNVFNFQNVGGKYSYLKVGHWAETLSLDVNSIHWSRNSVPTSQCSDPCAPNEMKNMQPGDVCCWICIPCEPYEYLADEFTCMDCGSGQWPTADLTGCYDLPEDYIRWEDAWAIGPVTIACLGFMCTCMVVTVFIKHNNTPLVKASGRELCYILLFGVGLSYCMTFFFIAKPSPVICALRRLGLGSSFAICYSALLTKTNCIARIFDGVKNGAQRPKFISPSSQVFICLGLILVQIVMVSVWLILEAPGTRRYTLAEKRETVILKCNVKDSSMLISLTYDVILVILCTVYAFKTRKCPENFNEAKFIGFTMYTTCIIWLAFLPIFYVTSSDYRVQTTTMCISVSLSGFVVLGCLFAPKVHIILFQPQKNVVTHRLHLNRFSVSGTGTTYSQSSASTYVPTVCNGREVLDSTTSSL

T2 sequence (Q14416 whole entry): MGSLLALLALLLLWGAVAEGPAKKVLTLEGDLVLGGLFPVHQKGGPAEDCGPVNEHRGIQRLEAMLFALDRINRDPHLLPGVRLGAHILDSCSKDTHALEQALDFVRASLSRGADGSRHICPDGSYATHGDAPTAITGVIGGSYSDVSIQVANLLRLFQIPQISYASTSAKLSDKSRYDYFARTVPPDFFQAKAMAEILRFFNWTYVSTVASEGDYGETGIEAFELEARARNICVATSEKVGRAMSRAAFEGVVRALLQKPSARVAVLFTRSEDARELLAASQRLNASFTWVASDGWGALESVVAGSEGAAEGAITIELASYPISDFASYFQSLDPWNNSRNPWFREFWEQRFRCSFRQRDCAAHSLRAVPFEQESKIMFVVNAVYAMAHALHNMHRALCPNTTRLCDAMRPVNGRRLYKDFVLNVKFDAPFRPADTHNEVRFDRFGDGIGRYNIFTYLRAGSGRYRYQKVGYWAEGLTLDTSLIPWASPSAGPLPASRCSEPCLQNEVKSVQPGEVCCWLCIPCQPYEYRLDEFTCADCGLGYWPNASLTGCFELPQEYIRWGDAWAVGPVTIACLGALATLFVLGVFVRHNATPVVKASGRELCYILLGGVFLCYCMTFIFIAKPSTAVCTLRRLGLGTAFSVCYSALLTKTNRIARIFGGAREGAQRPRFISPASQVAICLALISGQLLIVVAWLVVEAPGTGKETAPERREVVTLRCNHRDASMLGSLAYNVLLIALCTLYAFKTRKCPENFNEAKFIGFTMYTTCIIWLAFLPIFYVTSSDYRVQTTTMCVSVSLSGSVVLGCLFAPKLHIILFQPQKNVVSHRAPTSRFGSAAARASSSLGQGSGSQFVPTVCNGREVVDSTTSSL
T1 sequence (Q14832 whole entry): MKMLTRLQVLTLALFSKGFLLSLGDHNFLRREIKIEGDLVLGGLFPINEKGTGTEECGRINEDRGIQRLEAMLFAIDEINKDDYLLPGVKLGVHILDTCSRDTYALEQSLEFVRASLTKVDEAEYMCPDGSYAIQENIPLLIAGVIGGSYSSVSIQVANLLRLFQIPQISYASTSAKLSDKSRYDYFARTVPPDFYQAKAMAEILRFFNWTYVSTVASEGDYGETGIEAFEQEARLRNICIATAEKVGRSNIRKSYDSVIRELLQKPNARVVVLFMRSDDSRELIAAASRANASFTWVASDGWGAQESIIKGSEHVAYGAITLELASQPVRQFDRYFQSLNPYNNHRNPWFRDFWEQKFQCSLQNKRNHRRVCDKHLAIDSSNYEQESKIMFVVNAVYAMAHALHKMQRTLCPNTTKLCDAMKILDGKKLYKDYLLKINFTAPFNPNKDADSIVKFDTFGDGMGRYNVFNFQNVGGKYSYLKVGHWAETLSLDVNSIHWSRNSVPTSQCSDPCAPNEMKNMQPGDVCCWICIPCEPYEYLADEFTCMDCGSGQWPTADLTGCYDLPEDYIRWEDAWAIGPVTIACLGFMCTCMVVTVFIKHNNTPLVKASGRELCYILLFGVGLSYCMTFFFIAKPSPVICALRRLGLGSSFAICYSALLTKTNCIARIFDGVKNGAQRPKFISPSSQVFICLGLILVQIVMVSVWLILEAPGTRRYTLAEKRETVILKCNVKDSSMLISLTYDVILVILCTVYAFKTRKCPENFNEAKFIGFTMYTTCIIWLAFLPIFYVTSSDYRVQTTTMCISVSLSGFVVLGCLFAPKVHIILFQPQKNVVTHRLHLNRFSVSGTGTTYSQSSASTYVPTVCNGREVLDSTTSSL
Metabotropic glutamate receptor 3 (Homo sapiens, UniProt Q14832, D279E), sequence (Q14832 23-879 D279E limits assumed): as the sequence (Q14832 23-879 D279E/Q306L limits assumed) above, with L284Q counted along it
Metabotropic glutamate receptor 3 (Homo sapiens, UniProt Q14832, Q306L), sequence (Q14832 23-879 Q306L limits assumed): as the sequence (Q14832 23-879 D279E/Q306L limits assumed) above, with E257D counted along it

SMILES	Ki [1] [nM]	IC50 [2] [nM]	EC50 [3] [nM]	EC50 [4] [nM]	EC50 [5] [nM]	IC50 [6] [nM]	IC50 [7] [nM]	Ki [8] [nM]	IC50 [9] [nM]	EC50 [10] [nM]	EC50 [11] [nM]	EC50 [12] [nM]	EC50 [13] [nM]	EC50 [14] [nM]
N[C@@]1(C(=O)O)C[C@@H](Sc2ccccc2)[C@H]2[C@H](C(=O)O)[C@H]21	138	> 12500	> 25000	> 25000	> 12500	7690	1070	420	–	–	–	–	–	–
N[C@@]1(C(=O)O)C[C@H](Sc2ccccc2)[C@H]2[C@H](C(=O)O)[C@H]21	272	> 12500	> 5000	> 25000	> 25000	6710	–	1230	15300	–	–	–	–	–
Cc1nnc(S[C@@H]2C[C@@](N)(C(=O)O)[C@@H]3[C@@H](C(=O)O)[C@@H]32)[nH]1	62.4	–	105	103	39.5	–	–	121	–	10.4	–	–	–	–
N[C@@]1(C(=O)O)C[C@@H](Sc2nnc(C(F)(F)F)[nH]2)[C@H]2[C@H](C(=O)O)[C@H]21	56.7	–	82	79.5	–	–	528	–	–	–	–	–	–	–
N[C@@]1(C(=O)O)C[C@@H](Sc2nnc(C(F)F)[nH]2)[C@H]2[C@H](C(=O)O)[C@H]21	63.2	–	> 25000	77.7	53.6	154	459	95.8	–	11.8	–	–	–	–
Nc1nnc(S[C@@H]2C[C@@](N)(C(=O)O)[C@@H]3[C@@H](C(=O)O)[C@@H]32)[nH]1	58.3	–	> 25000	74	13	94.7	–	67	–	4.5	–	–	–	–
CC(C)c1nnc(S[C@@H]2C[C@@](N)(C(=O)O)[C@@H]3[C@@H](C(=O)O)[C@@H]32)[nH]1	157	–	> 25000	281	87.8	> 12500	859	266	–	16.5	–	–	–	–
N[C@@]1(C(=O)O)C[C@@H](Sc2c[nH]nn2)[C@H]2[C@H](C(=O)O)[C@H]21	259	–	> 25000	235	–	5510	2380	142	–	12.4	–	–	–	–
N[C@@]1(C(=O)O)C[C@H](Sc2nnc[nH]2)[C@H]2[C@H](C(=O)O)[C@H]21	126	–	> 25000	227	–	3100	4260	60.4	–	11.2	–	–	–	–
Cc1nnc(S[C@H]2C[C@@](N)(C(=O)O)[C@@H]3[C@@H](C(=O)O)[C@@H]32)[nH]1	79	–	> 25000	96.6	146	3590	–	171	–	44.3	–	–	–	–
N[C@@]1(C(=O)O)C[C@H](Sc2n[nH]c(C(F)(F)F)n2)[C@H]2[C@H](C(=O)O)[C@H]21	43.1	–	> 25000	30.5	–	624	–	–	–	–	–	–	–	–
N[C@@]1(C(=O)O)C[C@H](Sc2nnc(C(F)F)[nH]2)[C@H]2[C@H](C(=O)O)[C@H]21	57.5	–	> 25000	27.3	6.3	244	–	13.4	–	0.58	–	–	–	–
Nc1nnc(S[C@H]2C[C@@](N)(C(=O)O)[C@@H]3[C@@H](C(=O)O)[C@@H]32)[nH]1	69	–	> 25000	112	20.1	3870	–	27.8	–	6.4	–	–	–	–
CC(C)c1nc(S[C@H]2C[C@@](N)(C(=O)O)[C@@H]3[C@@H](C(=O)O)[C@@H]32)n[nH]1	82.7	–	> 25000	77.9	242	2350	–	339	–	74	–	–	–	–
N[C@@]1(C(=O)O)C[C@H](Sc2c[nH]nn2)[C@H]2[C@H](C(=O)O)[C@H]21	65.1	–	> 25000	92.7	19	2790	–	111	–	5.2	–	–	–	–
N[C@@]1(C(=O)O)CC[C@H]2[C@H](C(=O)O)[C@H]21	107	–	140	27.9	34.4	–	–	71.7	–	7	–	–	–	–
N[C@@H](CCC(=O)O)C(=O)O [GLUTAMIC ACID]	–	–	–	–	–	–	–	–	–	–	1000	4180	1480	5120
